Series [1] relates to H9c2. In words: Cytotoxicity against differentiated rat H9c2 cells assessed as reduction in cell viability at 10 nM after 24 hrs by MTT assay. Type of series: cell-based. The note with it: h9c2, 24 h, 0.01 µM. Summed up: (§1)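 H9C2 rat embryonic ventricular cell line, grown subconfluent in DMEM-F12 with 10% heat-inactivated FBS; differentiated cells obtained in 1% FCS medium with 10 nM retinoic acid added daily with medium renewal. Cells, undifferentiated or differentiated, exposed 24 h to 10 nM, 1, 10 or 100 µM compound; viability by MTT reduction to formazan, optical density at 570 nm, expressed as percent of control.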
Background: Tetrazolium assays rely on reduction of a dye to a coloured formazan, in cell work by metabolically active cells.

Series [2] relates to H9c2. In words: Cytotoxicity against differentiated rat H9c2 cells assessed as reduction in cell viability at 1 uM after 24 hsr by MTT assay. Format: cell-based. The note with it: h9c2, 1 µM. In a few lines: as §1
The test system of series [3] is H9c2. In words: Increase in cytoplasmic intracellular calcium level in differentiated rat H9c2 cells depolarized through 60 mM KCl application in presence of extracellular calcium assessed as cells that prolonged KCl-dependent intracellular [Ca2+] transient at 10 uM by Fura-2-AM dye based epifluorescent microscopy. Format: functional. Summed up: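 Differentiated H9C2 cardiomyocytes (10 nM retinoic acid daily, 1% FCS) loaded with Fura 2-AM for 40 min, then 15 min at 37 °C in NES. Depolarized with 60 mM KCl in NES with extracellular Ca2+. 10 µM compound given within 30 s after start of the KCl-dependent plateau. Ratio imaging at 340/380 nm excitation, 510 nm emission. Scored as percent of tested cells (n per compound) with prolonged transient.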

The subject of series [4] is H9c2. In words: Cytotoxicity against differentiated rat H9c2 cells assessed as reduction in cell viability at 10 uM after 24 hrs by MTT assay. Type of series: cell-based. The note with it: h9c2, 24 h. Summed up:
as §1

For series [5], the system named is H9c2. Briefly: Cytotoxicity against differentiated rat H9c2 cells assessed as reduction in cell viability at 100 uM after 24 hrs by MTT assay. Type of series: cell-based. The note with it: h9c2, 24 h. In a few lines: as §1
In series [6] the test system is H9c2. In words: Toxicity against undifferentiated rat H9c2 cells assessed as reduction in cell viability at 100 uM after 24 hrs by MTT assay. Format: cell-based. Particulars: h9c2, 24 h. Summed up:
as §1

In series [7] the test system is H9c2. Briefly: Increase in cytoplasmic intracellular calcium level in differentiated rat H9c2 cells at 10 uM by Fura-2-AM dye based epifluorescent microscopy. Format: functional. Summed up: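 Retinoic acid (10 nM, daily)-differentiated H9C2 cells loaded 40 min with Fura 2-AM, washed in NES, held 15 min at 37 °C for dye de-esterification. Cells stimulated directly with 10 µM compound; single living cells imaged by epifluorescence microscopy, excitation 340/380 nm, emission 510 nm, whole-cell fluorescence ratio. Minimum 10, maximum 25 cells per compound; percentage of cells showing basal [Ca2+]i increase.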

As for `Cc1[nH]c(=O)c(C#N)cc1-c1ccncc1` [MILRINONE], the Activity with H9c2 [1] is given as 90%; with H9c2 [2] it was 90%; in the series on H9c2 [3], 50%; in the series with H9c2 [4], 75%; with H9c2 [5], 50%.
As for `Cc1ccc(C#N)c(=O)[nH]1`, the Activity in the series on H9c2 [1] was determined as 90%; with H9c2 [2] it was 90%; in the series with H9c2 [6], 50%; in the series on H9c2 [3] it was 45%; in the series on H9c2 [7] it was 78%; in the series on H9c2 [4], 75%. For the same molecule, the Activity with H9c2 [5] stood at 50%.
Take `CCOC(=O)N1CCC(NC(=O)c2cc(C#N)c(=O)[nH]c2C)CC1`: the Activity with H9c2 [1] is 90%; with H9c2 [2] it was 90%; in the series with H9c2 [6], 20%; in the series on H9c2 [3] it was 25%; in the series on H9c2 [4], 75%; with H9c2 [5] it was 50%.
With `Cc1[nH]c(=O)c(C#N)cc1C(=O)OCc1ccccc1`, the Activity in the series with H9c2 [3] was 0%.
On the same count and under the same terms, next, `Cc1[nH]c(=O)c(C#N)cc1C(=O)O`: 0%; `Cc1[nH]c(=O)c(C#N)cc1C(=O)OCCSc1ccccn1`: 0%; `CCOC(=O)c1cc(C#N)c(=O)[nH]c1C`: 0%.
Turning to `Cc1[nH]c(=O)c(C#N)cc1C(=O)OCCSc1nc2ccccc2s1`, in the series on H9c2 [3], the Activity turned out to be 0%.
Take `Cc1[nH]c(=O)c(C#N)cc1C(=O)NCc1ccccc1`: the Activity in the series with H9c2 [1] is listed as 90%; in the series with H9c2 [6], 20%; in the series on H9c2 [3], 40%; with H9c2 [4] it was 75%.
On to `Cc1[nH]c(=O)c(C#N)cc1C(=O)NC(C)c1ccccc1` (centres undefined), for which, in the series on H9c2 [3], the Activity was determined as 0%.
On to `CCC(NC(=O)c1cc(C#N)c(=O)[nH]c1C)c1ccccc1` (centres undefined), for which the Activity in the series on H9c2 [1] was 90%; with H9c2 [2] it was 90%; in the series on H9c2 [6] it was 50%; with H9c2 [3], 30%; with H9c2 [4] it was 75%; with H9c2 [5] it was 50%.

The record behind these values is ChEMBL document CHEMBL1275288, “Effect of milrinone analogues on intracellular calcium increase in single living H9C2 cardiac cells” (Eur J Med Chem, 2010).
